For 18 molecules, inhibition and IC50 results are on record in ChEMBL document CHEMBL1240423, “Synthesis and evaluation of quinazolinone derivatives as inhibitors of NF-kappaB, AP-1 mediated transcription and eIF-4E mediated translational activation: inhibitors of multi-pathways involve in cancer” (Eur J Med Chem, 2010).

SMILES strings stand for the structures. Where only a bound is given, the exact number is not on record here.

For assay [1], the system named is HEK293. In words: Inhibition of NF-kappaB expressed in HEK293 cells assessed as inhibition of TNF-alpha-induced transcriptional activation at 1 uM treated 24 hrs before TNFalpha challenge by luciferase reporter gene assay relative to control. It is filed as cell-based. The method in brief: (§1)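 Luciferase reporter screen with each sample in triplicate in two or three independent experiments. Values are the average of those experiments. Rapamycin served as the reference eIF-4E inhibitor.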
For orientation: In a reporter assay the amount or activity of a reporter protein is the signal.

The target of assay [2] is Eukaryotic translation initiation factor 4E (Homo sapiens) (UniProt P06730). Kind of assay: Inhibition of eIF-4E expressed in human FaDu cells assessed as inhibition of translational activation at 1 uM by luciferase reporter gene assay relative to control. The format is cell-based. The method in brief: as §1
In assay [3] the target is Transcription factor Jun (Homo sapiens) (UniProt P05412). Kind of assay: Inhibition of AP1 expressed in HEK293 cells assessed as inhibition of PMA-induced transcriptional activation at 1 uM treated 24 hrs before PMA challenge by luciferase reporter gene assay relative to control. The format is cell-based. The method in brief: as §1
Assay [4] can be described thus: Inhibition of NF-kappaB expressed in HEK293 cells assessed as inhibition of TNF-alpha-induced transcriptional activation treated 2 hrs before TNFalpha challenge measured after 24 hrs by luciferase reporter gene assay. It is filed as cell-based. The method in brief:
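Stably transfected NF-κB luciferase reporter cells were plated, and 24 h later given test compound at six concentrations for 2 h. TNF-α was then added at 20 ng/ml to induce transcription. Cells were then lysed, luciferase activity was recorded, and values were normalised.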

A further assay deals with FaDu. In words: Cytotoxicity against human FADU cells assessed as growth inhibition at 3.3 uM by MTT assay. The format is functional. Background: Formazan colour is commonly taken as a measure of viable cells.
A short description of assay [5]: Inhibition of NF-kappaB expressed in HEK293 cells assessed as inhibition of TNF-alpha-induced transcriptional activation treated 24 hrs before TNFalpha challenge by luciferase reporter gene assay. It is filed as cell-based. The procedure, abridged: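 Six-point dose response […] in ½-log steps, screened as in the primary reporter assay. IC50 calculated from the dose-response data.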

Assay [6] deals with HEK293. Kind of assay: Inhibition of NF-kappaB expressed in HEK293 cells assessed as inhibition of TNF-alpha-induced transcriptional activation at 3.3 uM treated 2 hrs before TNFalpha challenge measured after 24 hrs by luciferase reporter gene assay relative to control. It is filed as cell-based. The procedure, abridged: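 Stably transfected NF-κB reporter cells plated, then after 24 h pretreated with compound at six concentrations for 2 h before 20 ng/ml TNF-α induction. Cells later lysed, luciferase activity read and normalized.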

Eukaryotic translation initiation factor 4E (Homo sapiens), sequence (P06730 whole entry): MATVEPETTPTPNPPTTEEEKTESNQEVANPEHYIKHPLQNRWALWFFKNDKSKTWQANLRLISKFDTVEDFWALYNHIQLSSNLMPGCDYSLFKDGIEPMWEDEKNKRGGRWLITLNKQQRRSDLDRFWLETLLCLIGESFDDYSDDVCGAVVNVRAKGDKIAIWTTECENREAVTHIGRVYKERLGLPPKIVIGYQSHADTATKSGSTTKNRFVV
Transcription factor Jun (Homo sapiens), sequence (P05412 whole entry): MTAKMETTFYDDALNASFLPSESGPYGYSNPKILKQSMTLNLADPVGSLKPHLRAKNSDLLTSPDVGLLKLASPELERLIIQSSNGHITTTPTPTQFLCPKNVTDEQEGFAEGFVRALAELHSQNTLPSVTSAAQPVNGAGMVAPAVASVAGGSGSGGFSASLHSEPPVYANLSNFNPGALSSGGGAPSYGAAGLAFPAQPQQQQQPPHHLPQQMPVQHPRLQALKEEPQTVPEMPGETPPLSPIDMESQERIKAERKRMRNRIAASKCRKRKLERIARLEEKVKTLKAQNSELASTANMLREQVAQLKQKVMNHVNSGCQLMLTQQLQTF

Turning to `CNc1nc(-c2ccccc2)c(-c2nc3ccccc3c(=O)n2-c2ccccc2)s1`, the inhibition – broadly, how much of the control response was suppressed – with HEK293 [1] is 71%; in assay [2], 33%; in assay [3], 58%.
For the molecule `CNc1nc(C)c(-c2nc3ccccc3c(=O)n2-c2ccc(Cl)cc2)s1`, the IC50 (commonly the concentration needed to halve the response being measured) amounted to 3.3 µM in assay [4] and 12 µM in assay [5]. Moreover, the inhibition at 3.3 µM in the assay on FaDu turned out to be 20%. The values for the inhibition (in the assay on HEK293 [1]; in assay [2]) were 80% and 61%, respectively.
For the molecule `O=c1c2ccccc2nc(-c2sc(Nc3ccc(Cl)cc3)nc2-c2ccccc2)n1-c1ccc(Cl)cc1`, the inhibition in the assay on HEK293 [1] was 62%; in assay [2], 34%; in assay [3], 47%; with HEK293 [6], above 70%. The IC50 in assay [5] was 3.3 µM.
As to `O=C(Nc1nc(-c2ccccc2)c(-c2nc3ccccc3c(=O)n2-c2ccc(Cl)cc2)s1)c1ccccc1`, the inhibition with HEK293 [1] was 73%; in assay [2], 39%; in assay [3], 36%.
Taken in the same sequence, the figures for `COc1ccc(-n2c(-c3sc(Nc4ccccc4)nc3-c3ccccc3)nc3ccccc3c2=O)cc1` were 63%, 16% and 19%.
Consider `O=c1c2ccccc2nc(-c2sc(Nc3ccccc3)nc2-c2ccccc2)n1-c1ccc(Cl)cc1`, for which the inhibition with HEK293 [1] was 67%; in assay [2], 38%; in assay [3], 39%.
As to `CCOC(=O)Nc1nc(C)c(-c2nc3ccccc3c(=O)n2-c2ccc(Cl)cc2)s1`, the inhibition with HEK293 [1] was 54%; in assay [2], 50%; in assay [3] it was 30%; in the assay with HEK293 [6], above 70%. Besides, the IC50 in assay [5] worked out at 16 µM.
`Cc1nc(Nc2ccc(Cl)cc2)sc1-c1nc2ccccc2c(=O)n1-c1ccc(Cl)cc1`: the inhibition came out at 79% in the assay on HEK293 [1], 26% in assay [2] and 75% in assay [3]. Besides, the half-inhibitory concentration (IC50) in assay [5] worked out at 15 µM.
For `CCOC(=O)Nc1nc(-c2ccccc2)c(-c2nc3ccccc3c(=O)n2-c2ccc(Cl)cc2)s1`, the inhibition with HEK293 [1] was 24%; in assay [2], 18%; in assay [3], 20%.
As for `CNc1nc(-c2ccccc2)c(-c2nc3ccccc3c(=O)n2-c2ccc(Cl)cc2)s1`, the inhibition is 72% with HEK293 [1], 40% in assay [2] and 67% in assay [3]. The IC50 in assay [5] is above 250 µM.
In the case of `COc1ccc(-n2c(-c3sc(Nc4ccc(Cl)cc4)nc3-c3ccccc3)nc3ccccc3c2=O)cc1`, the inhibition with HEK293 [1] was 46%; in assay [2], 32%; in assay [3], 59%; in the assay with HEK293 [6] it was above 70%. Moreover, the 50% inhibitory concentration (IC50) in assay [5] is 20 µM.
In the case of `CCOC(=O)Nc1nc(-c2ccccc2)c(-c2nc3ccccc3c(=O)n2-c2ccccc2)s1`, the results for the inhibition (in the assay on HEK293 [1]; in assay [3]) were 32% and 7%, respectively. Moreover, the IC50 in assay [5] is above 10 µM.
On to `COc1ccc(-n2c(-c3sc(NC(=O)c4ccccc4)nc3-c3ccccc3)nc3ccccc3c2=O)cc1`, for which the inhibition is 12% in the assay with HEK293 [1], 31% in assay [2] and 8% in assay [3].
For `Cc1nc(Nc2ccccc2)sc1-c1nc2ccccc2c(=O)n1-c1ccc(Cl)cc1`, the half-inhibitory concentration (IC50) in assay [4] amounted to 5.5 µM. The inhibition with HEK293 [1] was 66%; in assay [2], 67%; in assay [3] it was 29%.
For the molecule `O=c1c2ccccc2nc(-c2sc(Nc3ccc(Cl)cc3)nc2-c2ccccc2)n1-c1ccccc1`, the values for the inhibition (in the assay on HEK293 [1]; in assay [3]) were 71% and 57%, respectively.
`CCOC(=O)Nc1nc(-c2ccccc2)c(-c2nc3ccccc3c(=O)n2-c2ccc(OC)cc2)s1`: the values for the inhibition (with HEK293 [1]; in assay [2]; in assay [3]) were 29%, 15% and 34%, respectively.
In the case of `O=C(Nc1nc(-c2ccccc2)c(-c2nc3ccccc3c(=O)n2-c2ccccc2)s1)c1ccccc1`, the inhibition with HEK293 [1] stood at 43%; in assay [2], 30%; in assay [3] it was 26%.
For the molecule `O=c1c2ccccc2nc(-c2sc(Nc3ccccc3)nc2-c2ccccc2)n1-c1ccccc1`, the inhibition in the assay on HEK293 [1] is 71%; in assay [2] it was 37%; in assay [3], 51%.
